FXIa inh 1536: blocks human coagulation factor XIa protease activity | P03951 | purified FXIa, Boc-Glu-Ala-Arg-AMC fluorogenic substrate | inhibition, % at 5 µM | 0.14% of 220,000 active | AID 798;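 active = inhibition of at least 40%; inactive = inhibition below 40%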;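 also: fluorescence of freed AMC excited at 355 nm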
AHR act: activators of human aryl hydrocarbon receptor | P35869 | AHR-responsive luciferase reporter cells, luminescence | activation, % at 5 µM | 2.5% of 320,000 active; in the data active = activation above about 47%
STAT3 act: increases IL-6 driven STAT3 reporter signal; U3A cells, IL-6 STAT3-luciferase reporter, luminescence; 100% = signal with IL-6 EC80 alone; activation (% of control), % at 5.6 µM; 0.91% of 190,000 active; AID 871;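 active = activation above the screen-wide mean of compound activation plus 3 SD, cut at about 130% in these data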
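Material: human U3A cells carrying STAT3-luciferase construct. Measured by: reporter luminescence signal. Timing: compound 1 h, then IL-6 6 h at 37 °C.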
FXIIa inh: inhibitors of human coagulation factor XIIa; purified FXIIa, Boc-QGR-AMC fluorogenic substrate, 2 h; P00748; inhibition, % at 5 µM; 0.3% of 220,000 active; in the data active = inhibition above about 40%
Target sequence (P00748 20-372 limits assumed): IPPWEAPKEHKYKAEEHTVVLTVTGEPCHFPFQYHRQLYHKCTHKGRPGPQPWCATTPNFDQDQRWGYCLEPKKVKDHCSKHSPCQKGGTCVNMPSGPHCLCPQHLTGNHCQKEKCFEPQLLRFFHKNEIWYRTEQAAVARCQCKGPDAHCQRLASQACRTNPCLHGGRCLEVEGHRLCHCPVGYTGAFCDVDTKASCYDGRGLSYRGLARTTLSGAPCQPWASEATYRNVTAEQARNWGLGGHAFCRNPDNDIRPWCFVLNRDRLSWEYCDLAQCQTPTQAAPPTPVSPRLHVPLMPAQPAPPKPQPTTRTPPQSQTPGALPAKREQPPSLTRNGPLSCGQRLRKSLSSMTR
Target sequence (P00748 373-615 limits assumed): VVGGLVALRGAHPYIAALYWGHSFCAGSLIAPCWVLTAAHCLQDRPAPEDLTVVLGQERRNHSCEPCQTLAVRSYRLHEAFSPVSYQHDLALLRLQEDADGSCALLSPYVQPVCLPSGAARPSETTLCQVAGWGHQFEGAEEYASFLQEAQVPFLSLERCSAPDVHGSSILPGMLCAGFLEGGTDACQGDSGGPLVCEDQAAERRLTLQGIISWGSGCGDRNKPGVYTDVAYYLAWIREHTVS
KLK5 inh: inhibitors of human kallikrein 5 | recombinant hK5, fluorogenic AMC substrate cleavage | 0.59% of 210,000 active | AID 873 | inhibition, % at 5 µM | Q9Y337;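 active = inhibition of 40% or more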
thrombin 1536: thrombin (human) inhibition | 0.26% of 220,000 active | P00734 | inhibition, % at 5 µM | alpha-thrombin, Boc-VPR-AMC fluorogenic substrate cleavage;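 active = inhibition at or above 40%; inactive = inhibition below 40%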
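Material: Human alpha-thrombin protein | Buffer or medium: pH 7.5 Tris-saline with Tween 20 | Reagent: Boc-VPR-AMC substrate, 15 µM final | Schedule: Reaction at ambient temperature | Detection: AMC fluorescence at 355 nm excitation and 460 nm emission | Evaluation: Percent inhibition scaled between no-compound controls and no-enzyme blanks | Controls: no-compound enzyme wells and no-enzyme blanks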
Hits are given with their value; – = inactive; · = no result given. A selection: hits, their analogues and other compounds. The true share with any hit is near 3.5%.

SMILES	FXIa inh 1536	AHR act	STAT3 act	FXIIa inh	KLK5 inh	thrombin 1536
O=C(Cn1cc(S(=O)(=O)Cc2cccc(F)c2)c2ccccc21)N1CCOCC1	·	–	·	·	·	·
Cc1ccc(/C=N/NC(=O)c2cccc([N+](=O)[O-])c2)o1	–	–	–	–	40.8	–
Cc1cc(C(=O)Cn2nc(C(=O)O)c3ccccc3c2=O)c(C)n1-c1ccc(F)cc1	–	–	–	–	–	–
COc1cc2ccccc2cc1C(=O)Nc1ccccc1Cl	·	53	·	·	·	·
C=CCn1c(=N)n(CC(=O)c2ccc(OC)cc2)c2ccccc21	–	67	·	–	–	–
COc1ccc(NC(=O)CN(C)C(=O)C2(c3ccccc3)CCCC2)cc1	·	–	·	·	·	·
CC1=NN(c2nc(-c3ccc(C)cc3)cs2)C(=O)C1N=Nc1ccccc1O (stereo unspecified)	–	50.6	–	–	–	–
COc1ccc(N(CC(=O)Nc2ccc3c(c2)OCO3)S(=O)(=O)c2c(C)nn(C)c2C)cc1	–	59	–	–	–	–
Cc1ccccc1NC(=O)c1sc(NC(=O)C2CC2)nc1C	·	–	·	·	·	·
Cc1cccc(N=C2NC(=O)/C(=C/c3cccnc3)S2)c1C	–	47	·	–	–	–
Cc1ccc(CNC(=O)c2cc3c(s2)CN(Cc2ccccc2)C3)cc1	–	–	–	–	–	–
CN1C(C(=O)NCc2cccc(C(F)(F)F)c2)CC2Cn3c(nc4cc(Cl)c(Cl)cc43)C21 (stereo unspecified)	–	–	·	–	–	–
CCCCn1c(=O)c(CCC(=O)OCC(=O)NCc2ccc(OC)c(OC)c2)nc2ccccc21	–	–	–	–	–	–
CSc1cccc(NC(=O)CCCn2c(=O)c3cccn3c3cccnc32)c1	·	–	·	·	·	·
Cc1cc2n(n1)SC(Nc1cc(Cl)ccc1Cl)N2 (stereo unspecified)	–	62.9	–	–	–	–
CCOC(=O)Cc1cc(-c2ccc(F)cc2)nc2ccc3ccccc3c12	–	60.6	–	–	–	–
CNC(=O)COc1coc(CN2CCN(C(=O)c3ccco3)CC2)cc1=O	·	–	·	·	·	·
COCCCNc1nc(N)c([N+](=O)[O-])c(Nc2ccccc2OC)n1	–	56	·	–	–	–
O=C(/C=C/c1ccc(Br)o1)Nc1nnc(C2CC2)s1	–	66.0	·	–	–	–
O=C(CNc1ccc2ccccc2c1)N/N=C/c1ccncc1	·	–	·	·	·	·
CCCCc1ccc(Nc2nc(CCC)cc(=O)[nH]2)cc1	–	–	–	–	–	–
N#C/C(=N\Nc1ccccc1)C(N)=S	–	–	·	107	–	–
CCCC(=O)n1nc(-c2ccc(C)cc2)nc1NCc1ccco1	–	–	–	–	·	58
COC(=O)c1cccc(N2CCCC2=O)c1	–	–	·	–	45	–
c1cc(Nc2ncnc3sccc23)cc(-c2nnc3n2CCCCC3)c1	–	49	–	–	–	–
SMILES	FXIa inh 1536	AHR act	STAT3 act	FXIIa inh	KLK5 inh	thrombin 1536
Cc1cc2c(C)nc(N/N=C/c3ccc([N+](=O)[O-])cc3)nc2o1	–	–	–	–	50	–
O=C(NCCCn1ccnc1)c1ccncc1	–	–	–	–	–	–
COc1ccc2[nH]c(=O)c(-c3noc(-c4ccccc4)n3)cc2c1	–	–	–	–	–	–
Cc1ccc(F)cc1NC(=O)C1CC(=O)N(CCc2ccccc2)C1 (stereo unspecified)	–	–	–	–	–	–
Cc1ccc(C(=O)c2sc3nc4c(cc3c2N)CCC4)cc1	–	–	–	–	–	–
CCN(CC)C(=O)c1sc2nc(-c3ccncc3)[nH]c(=O)c2c1C	–	–	–	–	–	–
CC(=O)Nc1ccc(S(=O)(=O)N[C@@H](C)C(=O)OCc2cc([N+](=O)[O-])cc3c2OCOC3)cc1	–	–	·	–	–	–
Clc1ccc(CON/C=N/c2ncnc3sccc23)cc1	–	–	–	–	78	–
CCCn1c(Nc2cccc(OC)c2)nc2ccccc21	·	–	·	·	·	·
COc1ccc2c(c1)N1CCN=C1N2C	–	–	–	–	–	–
CCN(C(=O)COC(=O)C1CCN(S(=O)(=O)c2c(Cl)cccc2Cl)CC1)C1CCCCC1	·	–	·	·	·	·
O=C(CCC1CCCNC1)c1ccccc1 (stereo unspecified)	·	–	·	·	·	·
C=CCc1cccc(/C=N/NC(=O)CCCNc2ccc(C)cc2)c1O	–	–	–	–	46.9	–
CN1CCc2c(sc3c2C(=O)NC(c2ccco2)N3)C1 (stereo unspecified)	–	–	–	–	–	–
Cc1cccc(CS(=O)(=O)c2nnc([C@H](Cc3ccccc3)NC(=O)OC(C)(C)C)o2)c1	–	–	–	–	–	–
Cc1ccc([N+](=O)[O-])cc1NC(=O)c1ccccc1	–	–	–	–	–	–
Cc1ccc(C)c(N2CCN(C(=O)CN(C)S(=O)(=O)c3ccc4c(c3)CCC(=O)N4)CC2)c1	–	–	–	–	53	–
Cc1ccccc1/C=N\NC(=O)c1csnn1	–	51	–	–	–	–
c1ccc(-c2noc(-c3cccnc3)n2)cc1	–	59	–	–	–	–
CCC1(C)N=C(c2ccc3c(c2)OCO3)CC(c2ccccc2O)N1 (stereo unspecified)	–	73	144	–	–	–
O=C(N/N=C/c1ccccn1)c1c[nH]c2ccccc12	–	56.9	·	–	–	–
CCOc1ccc(S(=O)(=O)N2CCC(C(=O)NCc3ccncc3)CC2)cc1C	·	–	·	·	·	·
O=C(Nc1ccc(F)cc1)N(Cc1cccs1)Cc1cc2cc3c(cc2[nH]c1=O)OCO3	–	54	–	–	–	–
CC(C)C1O/C(=N/C(=O)Nc2ccc(Cl)c(Cl)c2)NC1=O (stereo unspecified)	–	–	–	–	–	–
c1ccc2sc(Nc3nc4cc5c(cc4s3)OCO5)nc2c1	–	137.3	–	–	–	–
SMILES	FXIa inh 1536	AHR act	STAT3 act	FXIIa inh	KLK5 inh	thrombin 1536
O=C(COC(=O)c1ccc[n+]([O-])c1)Nc1c(Br)cc([N+](=O)[O-])cc1Br	–	–	–	–	–	–
COc1ccc(S(=O)(=O)N(C)CC(=O)N2CCN(c3ccc(F)cc3)CC2)cc1OC	–	–	–	–	–	–
C/C(=N/Nc1ccnc2cc(Cl)ccc12)c1ccc(N)cc1	·	57	·	·	·	·
COc1cc(/C=C2/C(=O)NN(c3cccc(C)c3)C2=O)ccc1OC(=O)c1ccco1	–	–	–	–	60.2	–
COc1ccccc1-c1noc(-c2ccccc2C(=O)Nc2ccccc2)n1	–	47	–	–	–	–
Cc1ccc(Nc2nc(C(=O)NCc3ccco3)cs2)cc1	–	52	–	–	–	–
FC(F)(F)c1nc2ccccc2c2nc3ccccc3n12	–	49.9	–	–	–	–
CCn1c(-c2cccnc2Cl)nc2cc(Cl)c(Cl)cc21	–	51.8	–	–	–	–
